# The source made the active and inactive calls. The calls are words filed in the database; no cut-off is given here.
# Key:
# [1] = target: T1, Tyrosinase (Homo sapiens) (UniProt P14679); test: Inhibition of tyrosinase (unknown origin) using L-tyrosine as substrate assessed as oxidation of L-tyrosine at 20 uM after 15 mins
# T1 sequence (whole entry): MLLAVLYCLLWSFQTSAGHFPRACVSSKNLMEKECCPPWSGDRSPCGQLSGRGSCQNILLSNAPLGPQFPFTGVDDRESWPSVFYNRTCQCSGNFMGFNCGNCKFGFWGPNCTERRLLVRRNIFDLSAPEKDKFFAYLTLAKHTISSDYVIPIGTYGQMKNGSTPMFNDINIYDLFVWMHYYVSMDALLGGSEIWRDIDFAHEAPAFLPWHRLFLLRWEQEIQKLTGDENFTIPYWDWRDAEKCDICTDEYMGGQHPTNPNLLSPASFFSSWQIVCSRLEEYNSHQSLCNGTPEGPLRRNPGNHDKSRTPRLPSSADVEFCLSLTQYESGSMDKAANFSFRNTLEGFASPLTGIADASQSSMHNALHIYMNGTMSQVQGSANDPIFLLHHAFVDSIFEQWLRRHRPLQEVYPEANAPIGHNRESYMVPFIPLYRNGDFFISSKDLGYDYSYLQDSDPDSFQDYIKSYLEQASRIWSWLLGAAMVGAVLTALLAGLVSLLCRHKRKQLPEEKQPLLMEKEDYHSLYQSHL
# Procedure, shortened: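 Tyrosinase at 333 U/mL (stock) in 45 mM sodium phosphate, pH 6.6, with 2 mM L-tyrosine (stock). Incubated 37 °C for 15 min; oxidation read at 492 nm. Screened at 20 μM; dose-response for IC50. Glyasperin C positive control.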
# [2] = target: T2, Nuclear factor erythroid 2-related factor 2 (Homo sapiens) (UniProt Q16236); test: Activation of NRF2 transcription in human HepG2C8 cells at 10 uM after 6 hrs by luciferase reporter gene assay relative to control; type: cell-based
# T2 sequence (whole entry): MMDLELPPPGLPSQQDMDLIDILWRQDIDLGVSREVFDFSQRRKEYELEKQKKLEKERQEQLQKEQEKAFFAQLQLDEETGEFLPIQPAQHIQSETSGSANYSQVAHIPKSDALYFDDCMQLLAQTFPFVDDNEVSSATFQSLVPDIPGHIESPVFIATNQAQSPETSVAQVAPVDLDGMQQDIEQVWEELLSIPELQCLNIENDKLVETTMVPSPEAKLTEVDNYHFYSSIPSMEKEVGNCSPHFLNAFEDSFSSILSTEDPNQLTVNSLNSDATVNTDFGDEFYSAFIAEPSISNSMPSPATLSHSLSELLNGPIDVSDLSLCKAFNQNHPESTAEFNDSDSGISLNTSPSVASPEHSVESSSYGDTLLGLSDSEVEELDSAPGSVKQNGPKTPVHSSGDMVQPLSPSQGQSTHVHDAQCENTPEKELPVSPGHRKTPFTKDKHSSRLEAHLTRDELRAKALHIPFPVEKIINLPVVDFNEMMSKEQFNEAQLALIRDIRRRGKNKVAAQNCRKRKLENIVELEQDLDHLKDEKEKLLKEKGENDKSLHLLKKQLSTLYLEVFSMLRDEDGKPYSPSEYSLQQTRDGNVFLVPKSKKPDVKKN
# Procedure, shortened: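 Luciferase reporter in HepG2C8 cells, which are HepG2 stably transfected with an Nrf2 luciferase reporter and grown in MEM. Screened at 10 μM, with dose-response over 2.5−40 μM. Activity expressed as fold of control. tBHQ positive control.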
# [3] = target: T3, Tyrosine-protein phosphatase non-receptor type 1 (Homo sapiens) (UniProt P18031); test: Inhibition of recombinant human PTP1B assessed as hydrolysis of p-nitrophenyl phosphate at 25 uM after 30 mins relative to control
# T3 sequence (whole entry): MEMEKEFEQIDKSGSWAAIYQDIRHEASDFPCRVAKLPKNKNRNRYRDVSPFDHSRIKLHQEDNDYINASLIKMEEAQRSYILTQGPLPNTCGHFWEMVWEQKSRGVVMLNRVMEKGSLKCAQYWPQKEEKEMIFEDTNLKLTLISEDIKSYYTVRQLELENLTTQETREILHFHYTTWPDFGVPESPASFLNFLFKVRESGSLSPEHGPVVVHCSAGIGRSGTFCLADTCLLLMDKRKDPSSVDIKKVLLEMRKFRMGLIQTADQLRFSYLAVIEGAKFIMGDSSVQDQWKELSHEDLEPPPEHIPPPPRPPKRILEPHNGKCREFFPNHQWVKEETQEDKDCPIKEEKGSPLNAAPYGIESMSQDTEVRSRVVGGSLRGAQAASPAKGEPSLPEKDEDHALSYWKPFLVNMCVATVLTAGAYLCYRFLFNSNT
# HepG2 = test: Cytotoxicity against human HepG2 cells assessed as reduction in cell viability after 24 hrs by MTS assay; type: functional, cell-based; conditions: HepG2, 24 h
# Procedure, shortened: (§1)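 Cells seeded at 5 × 10^3/well and cultured overnight, then exposed to compounds for 24 h. Viability read by MTS. Media: SW480 in RPMI1640, A549 in DMEM, MCF7 in MEM. […] Irinotecan positive control.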
# SW480 = test: Cytotoxicity against human SW480 cells assessed as reduction in cell viability after 24 hrs by MTS assay; type: functional, cell-based; conditions: SW480, 24 h; procedure, shortened: as §1
# A549 = test: Cytotoxicity against human A549 cells assessed as reduction in cell viability after 24 hrs by MTS assay; type: functional, cell-based; conditions: A549, 24 h; procedure, shortened: as §1
# MCF7 = test: Cytotoxicity against human MCF7 cells assessed as reduction in cell viability after 24 hrs by MTS assay; type: functional, cell-based; conditions: MCF7, 24 h; procedure, shortened: as §1
# Influenza A virus [4] = test: Antiviral activity against Influenza A virus A/WSN/33(H1N1) infected in MDCK cells at 100 uM preincubated with virus for 15 mins followed by cells addition measured at 36 hrs post infection; type: functional, A/WSN/1933(H1N1)
# Procedure, shortened: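 MDCK canine kidney cells grown in DMEM and infected with influenza A/WSN/33 (H1N1). Compounds screened at 100 μM. Oseltamivir phosphate served as the positive control.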
# Influenza A virus [5] = test: Antiviral activity against Influenza A virus A/WSN/33(H1N1) infected in dog MDCK cells preincubated with virus for 15 mins followed by cells addition measured at 36 hrs post infection; type: functional, organism-based; conditions: A/WSN/1933(H1N1)
compound,measurement,setting,value
COc1cc(/C=C/C(=O)c2ccc(O)cc2O)ccc1O,inhibition,[1],Active
COc1c(CC=C(C)C)c(O)cc2oc(=O)c3c4ccc(O)cc4oc3c12,fold change (FC),[2],0.88
COc1cc2c(c3oc(=O)c(-c4ccc(O)cc4O)cc13)C(C)(C)C(C)O2 (centres undefined),fold change (FC),[2],0.88
CC(C)=CCc1c(O)cc2oc(-c3ccc(O)cc3)c(O)c(=O)c2c1O,inhibition,[3],51%
COc1c2c(cc3oc(=O)c4c5ccc(O)cc5oc4c13)OC(C)(C)CC2,fold change (FC),[2],3.32
CC(C)=CCc1cc(-c2oc3cc(O)cc(O)c3c(=O)c2O)ccc1O,inhibition,[3],98%
COc1cc2c(c3oc(=O)c4c5ccc(O)cc5oc4c13)C(C)(C)C(C)O2 (centres undefined),fold change (FC),[2],0.88
C[C@@H]1O[C@@H](c2c(O)c([C@@H]3O[C@H](COC(=O)CC(C)(O)CC(=O)O)[C@@H](O)[C@H](O)[C@H]3O)c3oc(-c4ccc(O)cc4)cc(=O)c3c2O)[C@H](O)[C@H](O)[C@H]1O (some centres undefined),fold change (FC),[2],1.5
CC(C)=CCc1c(O)cc2occ(-c3ccc(O)c(O)c3)c(=O)c2c1O,IC50,HepG2,6 µM
same,IC50,SW480,12 µM
same,IC50,A549,20.3 µM
same,IC50,MCF7,7 µM
CC1(C)[C@@H](O)CC[C@]2(C)[C@H]3C(=O)C=C4[C@H]5C[C@@](C)(C(=O)O)CC[C@]5(C)CC[C@@]4(C)[C@]3(C)CC[C@@H]12,Activity,Influenza A virus [4],58%
same,inhibition,[3],81%
COc1c2c(cc3oc(=O)c(-c4ccc(O)cc4O)cc13)OC(C)(C)CC2,fold change (FC),[2],3.49
C=CC(C)(C)c1c(O)cc(OC)c2cc(-c3ccc(O)cc3O)c(=O)oc12,fold change (FC),[2],0.88
O=C1C[C@@H](c2ccc(O)cc2)Oc2cc(O)ccc21,inhibition,[3],inactive
CC(C)=CCc1cc(-c2oc3cc(O)cc(O)c3c(=O)c2O)cc(O)c1O,inhibition,[3],Active
COc1cc2c(c3oc(-c4ccc(O)cc4O)cc13)C(C)(C)C(C)O2 (centres undefined),inhibition,[3],> 90%
CC(C)=CCc1cc2c(=O)cc(-c3ccc(O)cc3)oc2cc1O,inhibition,[3],Active
COc1cc2c(c(OC)c1CC=C(C)C)C=C(c1ccc(O)cc1O)CO2,inhibition,[1],inactive
COc1cc2oc(=O)c(-c3ccc(O)cc3O)cc2c(OC)c1CC=C(C)C,fold change (FC),[2],0.88
CC(=O)O[C@@H]1C[C@](C)(C(=O)O)C[C@@H]2C3=CC(=O)[C@@H]4[C@@]5(C)CC[C@H](O[C@@H]6O[C@H](C(=O)O)[C@@H](O)[C@H](O)[C@H]6O[C@@H]6O[C@H](C(=O)O)[C@@H](O)[C@H](O)[C@H]6O)[C@](C)(CO)[C@@H]5CC[C@@]4(C)[C@]3(C)CC[C@]21C,Activity,Influenza A virus [4],47%
same,IC50,Influenza A virus [5],39.6 µM
C[C@@H]1O[C@@H](O[C@H]2[C@H](O[C@@H]3[C@@H](O[C@@H]4CC[C@]5(C)[C@H](CC[C@@]6(C)[C@H]5C(=O)C=C5[C@@H]7C[C@]8(C)C[C@@H](COC8=O)[C@@]7(C)CC[C@@]56C)C4(C)C)O[C@@H](C(=O)O)[C@H](O)[C@H]3O)O[C@H](C(=O)O)[C@@H](O)[C@@H]2O)[C@H](O)[C@H](O)[C@H]1O,Activity,Influenza A virus [4],47%
same,IC50,Influenza A virus [5],39.6 µM
O=C(/C=C/c1ccc(O)cc1)c1ccc(O)cc1O,fold change (FC),[2],5.88
same,inhibition,[1],Active
CC1(C)[C@@H](O[C@@H]2O[C@H](C(=O)O)[C@@H](O)[C@H](O)[C@H]2O[C@@H]2O[C@H](C(=O)O)[C@@H](O)[C@H](O)[C@H]2O)CC[C@]2(C)[C@H]3C(=O)C=C4[C@H]5C[C@](C)(C(=O)O)CC[C@]5(C)CC[C@@]4(C)[C@]3(C)CC[C@@H]12,Activity,Influenza A virus [4],47%
same,IC50,Influenza A virus [5],39.6 µM
C[C@@H]1[C@@H](O[C@@H]2O[C@H](C(=O)O)[C@@H](O)[C@H](O)[C@H]2O[C@@H]2O[C@H](C(=O)O)[C@@H](O)[C@H](O)[C@H]2O)CC[C@]2(C)[C@H]3CC=C4[C@H]5C[C@@](C)(C(=O)O)CC[C@]5(C)CC[C@@]4(C)[C@]3(C)CC[C@@H]12,Activity,Influenza A virus [4],47%
same,IC50,Influenza A virus [5],39.6 µM
CC(C)=CCc1c(O)ccc(-c2coc3c(CC=C(C)C)c(O)cc(O)c3c2=O)c1O,Activity,Influenza A virus [4],>30%
same,inhibition,[3],> 95%
CC(=O)O[C@H]1C[C@@](C)(C(=O)O)C[C@H]2C3=CC(=O)[C@H]4[C@]5(C)CC[C@@H](O[C@@H]6O[C@H](C(=O)O)[C@H](O)[C@H](O)[C@H]6O[C@H]6O[C@@H](CO)[C@H](O)[C@@H](O)[C@@H]6O[C@H]6O[C@H](C)[C@@H](O)[C@H](O)[C@@H]6O)C(C)(C)[C@H]5CC[C@]4(C)[C@@]3(C)CC[C@]12C,Activity,Influenza A virus [4],47%
same,IC50,Influenza A virus [5],39.6 µM
CC(C)=CCc1c(O)c(CC=C(C)C)c2occ(-c3ccc(O)cc3)c(=O)c2c1O,Activity,Influenza A virus [4],>30%
same,inhibition,[3],> 95%
COc1cc2c(c3oc(=O)c(-c4ccc(O)cc4O)cc13)C(C)(C)C(CO)O2 (centres undefined),fold change (FC),[2],0.88
CC1(C)[C@@H](O[C@@H]2O[C@H](C(=O)O)[C@@H](O)[C@H](O)[C@H]2O[C@@H]2O[C@H](C(=O)O)[C@@H](O)[C@H](O)[C@H]2O)CC[C@]2(C)C3=CC=C4[C@H]5C[C@@](C)(C(=O)O)CC[C@]5(C)CC[C@@]4(C)[C@]3(C)CC[C@@H]12,Activity,Influenza A virus [4],47%
same,IC50,Influenza A virus [5],39.6 µM
COc1c(CC=C(C)C)c(O)cc2oc(=O)c(-c3ccc(O)cc3O)cc12,fold change (FC),[2],1.72
C[C@H]1O[C@H](O[C@H]2CC(C)(C)C[C@@H]3C4=CC(=O)[C@H]5[C@]6(C)CC[C@@H](O[C@@H]7O[C@H](C(=O)O)[C@@H](O)[C@H](O)[C@H]7O[C@@H]7O[C@H](C(=O)O)[C@@H](O)[C@H](O)[C@H]7O)C(C)(C)[C@H]6CC[C@]5(C)[C@@]4(C)CC[C@]23C)[C@@H](O)[C@@H](O)[C@@H]1O,Activity,Influenza A virus [4],47%
same,IC50,Influenza A virus [5],39.6 µM
same,fold change (FC),[2],1.53
CC(=O)O[C@H]1C[C@@](C)(C(=O)O)C[C@H]2C3=CC(=O)[C@H]4[C@]5(C)CC[C@@H](O[C@@H]6O[C@H](C(=O)O)[C@@H](O)[C@H](O)[C@H]6O[C@@H]6O[C@H](CO)[C@H](O)[C@H](O)[C@H]6O)C(C)(C)[C@H]5CC[C@]4(C)[C@@]3(C)CC[C@]12C,Activity,Influenza A virus [4],47%
same,IC50,Influenza A virus [5],39.6 µM
C[C@]1(C(=O)O)CC[C@@]2(C)CC[C@@]3(C)C(=CC(=O)[C@H]4[C@]5(C)CC[C@@H](O[C@H]6O[C@@H](C(=O)O)[C@H](O)[C@@H](O)[C@@H]6O[C@H]6O[C@@H](C(=O)O)[C@H](O)[C@@H](O)[C@@H]6O)[C@@](C)(CO)[C@H]5CC[C@@]43C)[C@@H]2C1,Activity,Influenza A virus [4],47%
same,IC50,Influenza A virus [5],39.6 µM

# — ChEMBL document CHEMBL3808312, “Bioactive Constituents of Glycyrrhiza uralensis (Licorice): Discovery of the Effective Components of a Traditional Herbal Medicine” (J Nat Prod, 2016)
